# This is one part of a sample in which hits are shown more often than they occur.
# GSK3B inh: inhibitors of human GSK3beta kinase. GST-GSK3beta kinase, ADP-Glo luminescence, 60 min; hits give low values. 300,000 compounds, 0.038% hits. P49841. activity score (negative = inhibition), % at 10 µM;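 active = more than half of replicate wells score below -50%, meaning over 50% inhibition versus plate controls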;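 also: 0% = median DMSO wells and -100% = median GW8510 positive control wells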
#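 Test system – GST-tagged human GSK3beta kinase, cell-free · Incubation – 60 min enzyme reaction, room temperature · Signal – ADP-Glo luminescence · Also added – peptide substrate and ATP at 25 µM · Controls – DMSO neutral wells and GW8510 at 20 µM as positive · Buffer or medium – Tris/MgCl2 kinase buffer · Measure – Luminescence-derived activity versus plate DMSO and GW8510 wells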
# STK33 kinase inh: blocks human STK33 kinase activity; Q9BYT3; purified STK33, MBP phosphorylation, ADP-Glo luminescence; inhibition, % at 10 µM; 320,000 compounds, 0.073% hits; AID 2661;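 active = inhibition at or above 25%, using the most active replicate where run in duplicate; inactive = inhibition below 25%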
# GSK3 alpha inh: blocks human GSK-3 alpha kinase; P49840; ADP-Glo luminescence, 60 min; inhibition, % at 10 µM; 320,000 compounds, 0.1% hits;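 active = more than half of replicates show inhibition above 20%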;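 also: GST-tagged GSK-3 alpha with peptide substrate and 25 µM ATP; 0% = DMSO neutral wells and 100% = GW8510 positive control wells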
# CDK5 p35 inh: CDK5/p35 (human) kinase inhibition. Q00535+Q15078. Recombinant CDK5/p35, ADP-Glo luminescence, 60 min. inhibition, % at 10 µM. 330,000 compounds, 0.01% hits. AID 488839;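 active = highest replicate inhibition of at least 50% and at least 75% of replicates reaching 50%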;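 also: plate controls were DMSO neutral control for no effect and GW8510 at 10 µM for full effect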
# Target sequence (Q00535 whole entry, looked up): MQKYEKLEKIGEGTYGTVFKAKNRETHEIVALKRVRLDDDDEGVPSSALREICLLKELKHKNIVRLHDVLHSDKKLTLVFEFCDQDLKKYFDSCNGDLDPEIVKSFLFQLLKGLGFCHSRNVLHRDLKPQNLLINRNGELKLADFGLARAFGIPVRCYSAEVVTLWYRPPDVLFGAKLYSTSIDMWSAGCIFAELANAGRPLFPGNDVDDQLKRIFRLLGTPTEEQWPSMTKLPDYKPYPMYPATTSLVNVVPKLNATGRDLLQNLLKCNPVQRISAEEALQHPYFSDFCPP
# Target sequence (Q15078 whole entry, looked up): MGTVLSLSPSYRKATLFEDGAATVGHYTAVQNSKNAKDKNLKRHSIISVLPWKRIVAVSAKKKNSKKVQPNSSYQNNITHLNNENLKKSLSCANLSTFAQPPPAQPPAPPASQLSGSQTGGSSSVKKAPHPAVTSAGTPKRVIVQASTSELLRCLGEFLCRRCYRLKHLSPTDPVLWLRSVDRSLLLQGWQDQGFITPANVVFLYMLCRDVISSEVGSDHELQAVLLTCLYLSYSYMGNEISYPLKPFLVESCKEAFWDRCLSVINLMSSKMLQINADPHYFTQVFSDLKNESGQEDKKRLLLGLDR
# Dyrk1A ADPGlo: blocks rat Dyrk1A kinase activity | 310,000 compounds, 0.43% hits | inhibition, % at 12.5 µM | ADP-Glo luminescence, NFATc1 peptide | Q63470 | AID 504441; in the data active = inhibition above about 50%;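 also: plate controls were vehicle with enzyme for no effect and no enzyme for full effect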
# The depositor's hits bear a star; . = no result shown.
SMILES,GSK3B inh,STK33 kinase inh,GSK3 alpha inh,CDK5 p35 inh,Dyrk1A ADPGlo
CCC(C)c1ccccc1NC(=O)c1cccc(-n2cnnn2)c1 (centres undefined),.,-1,0,1,.
CN1CCc2c(sc3c2c(=O)n(-c2ccccc2)c2nncn32)C1,-21,0,.,2,4
Cc1cc(NCCCN2CCOCC2)n2ncc(-c3ccc(Cl)cc3)c2n1,4,2,0,0,-1
Cc1ccc(-c2oc3ncnc(N)c3c2-c2ccc(C)cc2)cc1,27,0,-2,-1,-2
O=C1Nc2cc(C(=O)NCCCN3CCCC3)ccc2S/C1=C/c1ccccc1F,-67*,1,42,-1,-1
CC1CCN(C(=O)C2CCN(S(=O)(=O)c3cccc4nsnc34)CC2)CC1,2,-1,0,0,-2
CN1CCc2c(sc3nc(NN)n(Cc4ccccc4)c(=O)c23)C1,1,0,2,2,18
c1cncc(Nc2nc(-c3cccnc3)cs2)c1,-11,34*,10,2,32
Cc1[nH]nc2c1C(c1ccsc1)C1=C(CC(C)(C)CC1=O)N2 (centres undefined),-77*,4,84*,9,8
CC(C)(C)[C@@H]1C=C(C(=O)N2CCN(Cc3ccccc3)CC2)O[C@H](OCc2ccc(CO)cc2)C1,9,-1,-3,1,3
O=C(O)Cn1cc(/C=c2/sc3nc4ccccc4n3c2=O)c2ccccc21,-2,32*,-2,-2,47
Cc1nn(-c2nccs2)c2c1C(=O)CC(C)(C)C2Br (centres undefined),.,.,.,56*,-1
COc1cc(C(C)=O)ccc1Oc1ncnc2c1cnn2-c1ccc(C)c(C)c1,-2,.,.,-1,-8
Cc1ccc(NCC(=O)N=Nc2c(O)[nH]c3ccc([N+](=O)[O-])cc23)cc1,-3,3,1,.,.
O=C(N/N=C/c1ccccn1)c1sc2ccccc2c1Cl,-18,8,21,1,64*
O=c1cc(-c2ccc(O)c(O)c2)oc2cc(O)cc(O)c12,-35,-1,27,15,91*
CC1Cc2ccccc2N1c1ncnc(N)c1[N+](=O)[O-] (centres undefined),-15,3,12,7,28
COC(=O)c1ccc(CN(c2ccc(C(=O)O)c(O)c2)S(=O)(=O)c2ccc(Cl)c([N+](=O)[O-])c2)cc1,1,0,-2,0,1
CCCNCC1COc2ccccc2O1 (centres undefined),-52*,-1,6,.,.
COc1ccc(-c2nn(-c3ccccc3)cc2/C=N/NS(=O)(=O)c2ccccc2)cc1,-1,3,-2,-5,6
CNC(=O)c1c[nH]c2ccc(S(=O)(=O)Nc3ccccc3F)cc2c1=O,-1,46*,-2,0,-3
COc1ccc(C(=O)c2sc(NC(C)C)nc2N)cc1OC,.,-1,91*,-3,2
COc1ccc(-c2oc3ncnc(NCCCN(C)C)c3c2-c2ccc(OC)cc2)cc1,-4,38*,5,0,-3
COc1ccc(/C=N/n2c(-c3n[nH]c4c3CCC4)n[nH]c2=S)cc1OC,2,0,9,1,-1
Oc1cc(O)cc(/C=C/c2ccc(O)c(O)c2)c1,.,50*,28,22,69*
SMILES,GSK3B inh,STK33 kinase inh,GSK3 alpha inh,CDK5 p35 inh,Dyrk1A ADPGlo
CN1CCN(C=NC2=NN(c3cccc(C(F)(F)F)c3)CC2)CC1,0,30*,0,-2,-1
O=C(NC1CCCCC1)C1CCC(=O)N(Cc2cccc(C(F)(F)F)c2)C1 (centres undefined),0,0,0,0,3
CCCCCCCCCCC[N+](C)(C)CC/C=C1/c2ccccc2Sc2ccc(Cl)cc21,-5,31*,6,2,1
Nc1nc(NCCO)nc(NC2CCCCC2)c1[N+](=O)[O-],-11,1,86*,15,1
CC(CCC(C)C(C)(C)C)[C@@H]1CC[C@H]2C3C[C@H](OS(O)(=S)=S)[C@H]4C[C@H](OS(O)(=S)=S)[C@@H](OS(O)(=S)=S)C[C@]4(C)[C@H]3CC[C@]12C (stereo partly drawn) (tested in a mixture with another compound),.,1,3,80*,70*
CC1CCCCC12NC(=O)N(CC(=O)Nc1sc3c(c1C(N)=O)CCC3)C2=O (centres undefined),-3,0,58*,-2,1
Cn1c(C(=O)NCCN2CCOCC2)cc2c(=O)n(C)c3ccccc3c21,0,2,0,0,32
Cc1[nH]nc2c1C(c1ccc(O)cc1)C1=C(CC(C)(C)CC1=O)N2 (centres undefined),-74*,0,86*,5,11
COc1ccc(Nc2nc(N)c(C(=O)c3ccc(OC)cc3)s2)cc1,-65*,4,77*,15,.
Cc1nc(SCC(=O)NCC2CCCO2)c2c3c(sc2n1)CCCC3 (centres undefined),.,0,-4,0,8
O=C(CSc1nnc(-c2ccc(O)cc2)o1)Nc1ccccc1,.,-3,52*,1,2
COc1cc(/C=c2\s/c(=C\C(=O)C(C)(C)C)[nH]c2=O)cc(OC)c1OC,-9,1,4,0,1
CCOC(=O)c1cc([N+](=O)[O-])cc([N+](=O)[O-])c1Sc1ncnc2nc[nH]c12,.,.,.,2,-3
COc1ccc(OC)c(N)c1,2,0,0,2,3
O=c1[nH]c(Nc2ccccc2Cl)cc2ccccc12,-2,-1,-2,-1,9
O=C1C(c2ccncc2)=C(O)c2ccccc21,-2,27*,4,3,-2
COc1ccc(NC(=O)c2cc([N+](=O)[O-])ccc2O)cc1,1,37*,0,2,32
O=C(O)CCn1cc(/C=N/O)c(-c2cccc([N+](=O)[O-])c2)n1,-66*,8,78*,0,14
Cc1ccc2c(c1)N(C(C)C(=O)NCc1ccc3c(c1)OCO3)C(=O)CO2 (centres undefined),-1,-1,0,0,-3
Cc1cc(C(=O)O)ccc1N=Cc1c(O)ccc2ccccc12,1,26*,0,0,.
CCN(CC)Cc1c(C(=O)N/N=C/c2ccncc2)nnn1-c1nonc1N,2,4,101*,0,9
COc1ccc(Cc2nc3ccccc3c(=O)n2N)cc1OC,2,-1,-1,1,-3
CCOC(=O)C1=C(C)NC2=C(C(=O)CC(C)(C)C2)C1c1ccc(O)c(OCC)c1 (centres undefined),1,-3,-2,0,-4
Cc1cc(Br)ccc1NC(=O)CN1C(=O)C2CC=CCC2C1=O (centres undefined),.,1,-3,1,7
COC(=O)c1sc2nc(-c3ccco3)ccc2c1N,4,2,3,-2,2
CCOC(=O)Cc1nnc(NC(=O)COc2ccc(C)cc2)s1,-1,27*,0,0,3
CCOC(=O)Cc1nnc(NC(=O)COc2ccc(OC)cc2)s1,0,0,-1,-1,.
CC(C)(C)C(=O)c1sc(Nc2ccccc2)nc1N,-64*,2,82*,30,21
CN(C)CCCNc1ccc(-c2cc(Nc3cccc(Cl)c3)ncn2)cn1,-86*,5,36,7,17
Cc1[nH]n(-c2ccccc2)c(=O)c1/C=N/N1C(=O)c2ccc3c4c(ccc(c24)C1=O)CC3,3,.,.,1,-3

# High-throughput results (PubChem BioAssay)
